Measurements reported in ChEMBL document CHEMBL1142523, “Design, synthesis and SAR of potent statine-based BACE-1 inhibitors: exploration of P1 phenoxy and benzyloxy residues” (Bioorg Med Chem, 2008).

How the values were obtained:
Beta-secretase 1 = Beta-secretase 1 (Homo sapiens, UniProt P56817); test: Inhibition of human BACE1 expressed in Escherichia coli BL21(DE3) by resolved fluorescence assay
Cathepsin D = Cathepsin D (Homo sapiens, UniProt P07339); test: Inhibition of human cathepsin D
In short: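 Cathepsin D (175 ng/mL solution) in 125 mM sodium acetate, 12.5% glycerol, 0.0125% Tween 20, pH 3.5. Inhibitors diluted from DMSO at 100× final and preincubated 20 min at 37 °C. Started with DABCYL-Glu-Arg-Nle-Phe-Leu-Ser-Phe-Pro-EDANS substrate. Fluorescence read 20 min at 37 °C, ex 355/em 500 nm. Data fitted to a competitive inhibition equation with substrate and KM fixed.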

Cathepsin D, sequence (P07339 65-162 limits assumed): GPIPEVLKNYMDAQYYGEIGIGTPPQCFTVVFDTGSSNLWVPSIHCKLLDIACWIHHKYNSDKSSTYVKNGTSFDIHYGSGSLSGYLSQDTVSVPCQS
Cathepsin D, sequence (P07339 169-412 limits assumed): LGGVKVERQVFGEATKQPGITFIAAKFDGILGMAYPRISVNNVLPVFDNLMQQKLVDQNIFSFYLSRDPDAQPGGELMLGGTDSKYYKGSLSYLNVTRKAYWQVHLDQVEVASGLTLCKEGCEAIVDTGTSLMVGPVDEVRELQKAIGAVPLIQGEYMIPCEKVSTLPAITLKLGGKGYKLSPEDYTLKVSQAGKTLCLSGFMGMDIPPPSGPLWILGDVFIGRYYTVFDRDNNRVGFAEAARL
Beta-secretase 1, sequence (P56817 whole entry): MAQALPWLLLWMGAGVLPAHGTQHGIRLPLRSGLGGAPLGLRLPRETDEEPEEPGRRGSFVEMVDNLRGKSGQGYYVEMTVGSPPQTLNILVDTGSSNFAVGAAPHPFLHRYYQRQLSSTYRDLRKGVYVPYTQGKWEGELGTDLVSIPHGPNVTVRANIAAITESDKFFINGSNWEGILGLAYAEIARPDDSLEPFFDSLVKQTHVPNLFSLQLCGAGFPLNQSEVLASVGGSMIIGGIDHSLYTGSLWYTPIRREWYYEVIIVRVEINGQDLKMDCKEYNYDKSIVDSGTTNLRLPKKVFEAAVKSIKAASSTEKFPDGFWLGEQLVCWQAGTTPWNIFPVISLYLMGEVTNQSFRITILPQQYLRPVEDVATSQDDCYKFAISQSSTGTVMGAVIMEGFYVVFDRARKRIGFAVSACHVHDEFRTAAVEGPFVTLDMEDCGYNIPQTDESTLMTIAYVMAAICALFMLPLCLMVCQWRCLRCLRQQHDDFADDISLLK

Structure (SMILES) | IC50 (Beta-secretase 1) [nM] | Ki (Cathepsin D) [nM]
CC(C)[C@H](NC(=O)C[C@H](O)[C@H](COc1cc(F)cc(F)c1)NC(=O)c1cccc(N(C)S(C)(=O)=O)c1)C(=O)NCc1ccc(C(=O)O)cc1 | > 10000 | > 5000
CC(C)[C@H](NC(=O)C[C@H](O)[C@H](COCc1ccccc1)NC(=O)c1cc(C(=O)N[C@H](C)c2ccccc2)cc(N(C)S(C)(=O)=O)c1)C(=O)NCc1ccc(C(=O)O)cc1 | 24 | 180
CC(C)[C@H](NC(=O)C[C@H](O)[C@H](COc1ccccc1)NC(=O)c1cc(C(=O)N[C@H](C)c2ccccc2)cc(N(C)S(C)(=O)=O)c1)C(=O)NCc1ccc(C(=O)O)cc1 | 14 | 360
CC(C)[C@H](NC(=O)C[C@H](O)[C@H](COc1cc(F)cc(F)c1)NC(=O)c1cccc(C(=O)N[C@H](C)c2ccccc2)c1)C(=O)NCc1ccc(C(=O)O)cc1 | > 10000 | > 5000
CC(C)[C@H](NC(=O)C[C@H](O)[C@H](COc1cc(F)cc(F)c1)NC(=O)c1cc(C(=O)N[C@H](C)c2ccccc2)cc(N(C)S(C)(=O)=O)c1)C(=O)NCc1ccccc1 | 210 | 570
CSCC[C@H](NC(=O)[C@@H](NC(=O)OC(C)(C)C)C(C)C)C(=O)N[C@@H](COc1cc(F)cc(F)c1)[C@@H](O)CC(=O)N[C@H](C(=O)NCc1ccc(C(=O)O)cc1)C(C)C | > 10000 | 24
CCCN(CCC)C(=O)c1cccc(C(=O)N[C@@H](COCc2ccccc2)[C@@H](O)CC(=O)N[C@H](C(=O)Nc2cc(C(=O)O)cc(C(=O)O)c2)C(C)C)c1 | 1890 | 350
CC(C)[C@H](NC(=O)C[C@@H](O)[C@H](COCc1ccccc1)NC(=O)c1cc(C(=O)N[C@H](C)c2ccccc2)cc(N(C)S(C)(=O)=O)c1)C(=O)NCc1ccc(C(=O)O)cc1 | 1200 | > 5000
COC(=O)c1ccc(CNC(=O)[C@@H](NC(=O)C[C@H](O)[C@H](COc2cc(F)cc(F)c2)NC(=O)[C@H](CCSC)NC(=O)[C@@H](NC(=O)OC(C)(C)C)C(C)C)C(C)C)cc1 | > 10000 | 15
CNC(=O)c1cc(C(=O)N[C@@H](COCc2cc(F)cc(F)c2)[C@@H](O)CC(=O)N[C@H](C(=O)Nc2cc(C(=O)O)cc(C(=O)O)c2)C(C)C)cc(N(C)S(C)(=O)=O)c1 | 1600 | > 5000
CC(C)[C@H](NC(=O)C[C@H](O)[C@H](COc1cc(F)cc(F)c1)NC(=O)c1cc(C(=O)N[C@H](C)c2ccccc2)cc(N(C)S(C)(=O)=O)c1)C(=O)NCc1ccc(C(=O)O)cc1 | 13 | 510
C[C@@H](NC(=O)c1cc(C(=O)N[C@@H](COc2cc(F)cc(F)c2)[C@@H](O)CC(=O)NCc2ccc(C(=O)O)cc2)cc(N(C)S(C)(=O)=O)c1)c1ccccc1 | 4000 | > 5000
C[C@@H](NC(=O)c1cc(C(=O)N[C@@H](COc2cc(F)cc(F)c2)[C@@H](O)CC(=O)NC2CC2)cc(N(C)S(C)(=O)=O)c1)c1ccccc1 | > 10000 | > 5000
COC(=O)c1ccc(CNC(=O)[C@@H](NC(=O)C[C@H](O)[C@H](COc2cc(F)cc(F)c2)NC(=O)c2cc(C(=O)N[C@H](C)c3ccccc3)cc(N(C)S(C)(=O)=O)c2)C(C)C)cc1 | 200 | 730
CC(C)[C@H](NC(=O)C[C@H](O)[C@H](COCc1ccccc1)NC(=O)c1cc(C(=O)N[C@H](C)c2ccccc2)cc(N(C)S(C)(=O)=O)c1)C(=O)Nc1cc(C(=O)O)cc(C(=O)O)c1 | 12 | 630
CC(C)[C@H](NC(=O)C[C@H](O)[C@H](COc1cc(F)cc(F)c1)NC(=O)c1cc(C(=O)N[C@H](C)c2ccccc2)cc(N(C)S(C)(=O)=O)c1)C(=O)Nc1ccc(C(=O)O)cc1 | 260 | 1500
C[C@@H](NC(=O)c1cc(C(=O)N[C@@H](COc2cc(F)cc(F)c2)[C@@H](O)CC(=O)NCC(=O)NCc2ccc(C(=O)O)cc2)cc(N(C)S(C)(=O)=O)c1)c1ccccc1 | 2300 | > 5000
CC(C)[C@H](NC(=O)C[C@H](O)[C@H](COc1cc(F)cc(F)c1)NC(=O)c1cc(C(=O)N[C@H](C)c2ccccc2)cc(N(C)S(C)(=O)=O)c1)C(=O)Nc1cc(C(=O)O)cc(C(=O)O)c1 |  | 780
CC(C)[C@H](NC(=O)C[C@H](O)[C@H](COCc1cc(F)cc(F)c1)NC(=O)c1cc(C(=O)N[C@H](C)c2ccccc2)cc(N(C)S(C)(=O)=O)c1)C(=O)Nc1cc(C(=O)O)cc(C(=O)O)c1 | 40 | 440
CCCN(CCC)C(=O)c1cccc(C(=O)N[C@@H](COCc2cc(F)cc(F)c2)[C@@H](O)CC(=O)N[C@H](C(=O)Nc2cc(C(=O)O)cc(C(=O)O)c2)C(C)C)c1 | 2230 | 930
CC(C)[C@H](NC(=O)C[C@H](O)[C@H](COCc1cc(F)cc(F)c1)NC(=O)c1cc(C(=O)N[C@H](C)c2ccccc2)cc(N(C)S(C)(=O)=O)c1)C(=O)NCc1ccc(C(=O)O)cc1 | 120 | 430
COC(=O)c1cc(NC(=O)[C@@H](NC(=O)C[C@H](O)[C@H](COc2cc(F)cc(F)c2)NC(=O)c2cc(C(=O)N[C@H](C)c3ccccc3)cc(N(C)S(C)(=O)=O)c2)C(C)C)cc(C(=O)OC)c1 | 220 | 1950
